This passage reports IC50, AUC and Cmax results from ChEMBL document CHEMBL1132483, “Fused bicyclic Gly-Asp beta-turn mimics with specific affinity for GPIIb-IIIa” (J Med Chem, 1999).

As a reminder, the IC50 is the concentration needed to halve the response being measured. A higher IC50 goes with a need for much substance. By AUC is commonly meant the area under the concentration-time curve, a measure of exposure. A higher AUC goes with more exposure. Usually Cmax stands for the maximum level reached in the sampled fluid or tissue.

Data set [1] is filed under the species Homo sapiens. Put plainly: Concentration required to reduce ADP-induced platelet aggregation in platelet rich plasma by 50%. The class given is functional. Put shortly: (§1)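 Human platelet-rich plasma was incubated for 1 min with varying test concentrations or vehicle, then aggregation was triggered with ADP. The response was followed turbidimetrically. IC50 is the concentration cutting the aggregation response by 50%, averaged from at least two determinations, with average error ±16%.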

For data set [2], the species on record is Homo sapiens. Put plainly: Concentration required to reduce ADP-induced platelet aggregation in platelet rich plasma by 50%. Type of data set: functional. Put shortly:
as §1

In data set [3] the target is Integrin alpha-IIb/beta-3 (Homo sapiens, UniProt P05106+P08514). Put plainly: Inhibition of fibrinogen binding to purified human alpha IIb beta-3 integrin (GP IIb-IIIa). The class given is protein-complex assay.
Integrin alpha-IIb/beta-3, sequence (P05106 27-788 limits assumed): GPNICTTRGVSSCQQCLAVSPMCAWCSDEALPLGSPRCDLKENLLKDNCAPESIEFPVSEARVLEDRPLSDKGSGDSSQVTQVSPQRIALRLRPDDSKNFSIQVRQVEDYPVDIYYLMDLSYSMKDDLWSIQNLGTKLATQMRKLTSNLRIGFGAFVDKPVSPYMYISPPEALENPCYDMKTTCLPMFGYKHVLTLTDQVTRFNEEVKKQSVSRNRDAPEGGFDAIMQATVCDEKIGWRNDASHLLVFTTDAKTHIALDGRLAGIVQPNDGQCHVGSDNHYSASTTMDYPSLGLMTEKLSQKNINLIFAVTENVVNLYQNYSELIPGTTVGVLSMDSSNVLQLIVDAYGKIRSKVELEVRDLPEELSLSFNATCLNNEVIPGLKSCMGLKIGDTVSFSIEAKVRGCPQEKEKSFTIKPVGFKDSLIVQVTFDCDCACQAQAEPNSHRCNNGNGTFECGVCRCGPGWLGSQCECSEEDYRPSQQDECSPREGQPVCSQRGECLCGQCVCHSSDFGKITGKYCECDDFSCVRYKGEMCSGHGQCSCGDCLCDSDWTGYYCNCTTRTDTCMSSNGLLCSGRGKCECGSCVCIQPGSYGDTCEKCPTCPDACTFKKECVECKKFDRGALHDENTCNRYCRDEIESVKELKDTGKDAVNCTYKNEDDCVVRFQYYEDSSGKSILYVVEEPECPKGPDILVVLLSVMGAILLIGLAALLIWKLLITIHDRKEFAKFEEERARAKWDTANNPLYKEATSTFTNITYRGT
Integrin alpha-IIb/beta-3, sequence (P08514 32-887 limits assumed): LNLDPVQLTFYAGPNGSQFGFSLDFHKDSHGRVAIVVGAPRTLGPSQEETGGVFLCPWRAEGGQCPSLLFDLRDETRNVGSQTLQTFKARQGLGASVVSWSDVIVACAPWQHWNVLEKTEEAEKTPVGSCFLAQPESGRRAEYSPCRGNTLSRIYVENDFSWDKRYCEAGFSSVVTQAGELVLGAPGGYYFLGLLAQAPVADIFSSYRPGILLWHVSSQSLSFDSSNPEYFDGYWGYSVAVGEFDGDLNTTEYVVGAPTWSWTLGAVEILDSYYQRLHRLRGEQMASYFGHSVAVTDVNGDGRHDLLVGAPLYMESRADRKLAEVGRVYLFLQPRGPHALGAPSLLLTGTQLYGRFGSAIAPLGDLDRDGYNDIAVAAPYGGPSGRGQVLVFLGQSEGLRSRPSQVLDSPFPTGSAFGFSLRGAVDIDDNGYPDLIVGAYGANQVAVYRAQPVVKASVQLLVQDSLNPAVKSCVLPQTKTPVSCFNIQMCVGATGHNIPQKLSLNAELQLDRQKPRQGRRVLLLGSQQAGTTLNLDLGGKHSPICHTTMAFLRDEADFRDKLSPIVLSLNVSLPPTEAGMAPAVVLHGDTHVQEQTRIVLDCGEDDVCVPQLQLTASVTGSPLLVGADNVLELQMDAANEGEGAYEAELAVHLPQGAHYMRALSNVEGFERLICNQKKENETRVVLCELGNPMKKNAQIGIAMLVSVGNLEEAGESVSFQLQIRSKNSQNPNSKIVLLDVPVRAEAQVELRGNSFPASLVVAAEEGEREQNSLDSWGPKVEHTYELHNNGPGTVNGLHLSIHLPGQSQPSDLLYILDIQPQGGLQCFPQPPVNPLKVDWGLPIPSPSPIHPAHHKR
Integrin alpha-IIb/beta-3, sequence (P08514 891-1039 limits assumed): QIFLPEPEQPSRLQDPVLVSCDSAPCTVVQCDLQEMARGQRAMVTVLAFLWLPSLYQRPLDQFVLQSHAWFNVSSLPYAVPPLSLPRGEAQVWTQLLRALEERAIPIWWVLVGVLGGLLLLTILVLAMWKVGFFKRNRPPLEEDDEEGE
Data set [4] in a line: AUC (ng h/mL) value after oral administration of 10 mg/kg in guinea pig. Type of data set: ADME, organism-based, Cavia porcellus. The arrangement: dose 10 mg/kg, route oral. To be noted: plasma. Put shortly: (§2)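 Guinea pigs were fasted overnight and given a single 10 mg/kg oral gavage dose, formulated at 3 mg/mL in 50% poly(ethylene glycol) 300. Blood was drawn under isoflurane anesthesia into 3.8% trisodium citrate (9:1). Plasma was assayed by HPLC. AUC covers the 0-5 h time course, and Cmax is the peak plasma level.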

Data set [5] is described as follows: Cmax (ng /mL) value after oral administration of 10 mg/kg in guinea pig. Type of data set: ADME, organism-based, Cavia porcellus. Further details: dose 10 mg/kg, route oral. The settings on record: in vivo. Put shortly: as §2
Data set [6] in a line: Cmax(ng /mL)values after oral administration of 10 mg/kg in guinea pig. The class given is ADME, organism-based, Cavia porcellus. Further details: dose 10 mg/kg, route oral. To be noted: in vivo. Put shortly: as §2
Data set [7] in a line: AUC(ng h/mL)values after oral administration of 10 mg/kg in guinea pig. Type of data set: ADME, organism-based, Cavia porcellus. The arrangement: dose 10 mg/kg, route oral. The settings on record: plasma. Put shortly:
as §2

The nature of data set [8]: AUC(ng h/mL)values after oral administration of 10 mg/kg in rat. Type of data set: ADME, organism-based. The arrangement: dose 10 mg/kg, route oral. The settings on record: plasma. Put shortly:
(§3)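 Rats were fasted overnight and dosed once by oral gavage at 10 mg/kg, in vehicle of 50% poly(ethylene glycol) 300 at 3 mg/mL. Blood was collected under isoflurane into 3.8% trisodium citrate (9:1), and plasma was prepared for HPLC analysis. AUC refers to the sampled time course.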

Data set [9] in a line: Cmax(ng /mL)values after oral administration of 10 mg/kg in rat. The class given is ADME, organism-based. The arrangement: dose 10 mg/kg, route oral. The settings on record: in vivo. Put shortly: as §3

`N=C(N)c1ccc(C(=O)Nc2ccc3c(c2)CCC(CC(=O)O)C3=O)cc1` (stereo unspecified): the IC50 in the data set listed under Homo sapiens [1] stood at 0.02 µg/mL; in the data set listed under Homo sapiens [2], 60 nM.

Regarding `N=C(N)c1ccc(COc2ccc3c(=O)n(CC(=O)O)ccc3c2)cc1`, in [3], the IC50 is 4200 nM. In other words, the single-digit micromolar range.

With `N=C(N)c1ccc(COc2ccc3c(c2)CCC(CC(=O)O)O3)cc1` (stereo unspecified), the values for the IC50 (in the data set filed under Homo sapiens [2]; in data set [3]) were 2500 nM and 39 nM, respectively.

For the molecule `CCOC(=O)Cn1ccc2cc(NC(=O)c3ccc(C(=N)N)cc3)ccc2c1=O`, the AUC in [4] was found to be 543 ng·h/mL. In data set [5], the Cmax turned out to be 177 ng/mL.

Take `CCOC(=O)Cc1cc2ccc(NC(=O)c3ccc(C(=N)N)cc3)cc2cn1`: the AUC in [4] is 1580 ng·h/mL. The highest level in [5] (Cmax) was 469 ng/mL.

`N=C(N)c1ccc(COc2ccc3c(c2)CN(CC(=O)O)C3=O)cc1` yielded an IC50 in data set [3] of 1200 nM.

As for `N=C(N)c1ccc(C(=O)Nc2ccc3c(c2)CCC(CC(=O)O)C3)cc1` (stereo unspecified), the IC50 in the data set listed under Homo sapiens [1] came to 190 nM; in the data set listed under Homo sapiens [2], 0.067 µg/mL. Moreover, the peak concentration (Cmax) in [6] amounted to 252 ng/mL. The AUC in [7] stood at 903 ng·h/mL.

In the case of `CCOC(=O)CC1CCc2cc(NC(=O)c3ccc(C(=N)N)cc3)ccc2C1` (stereo unspecified), the area under the curve (AUC) in data set [8] came to 15900 ng·h/mL; in data set [7] it was 3700 ng·h/mL. Moreover, the Cmax was found to be 5060 ng/mL in data set [9] and 1170 ng/mL in data set [6].

In turn, `N=C(N)c1ccc(COc2ccc(C(=O)NCC(=O)O)cc2)cc1` yielded an IC50 in data set [3] of 5000 nM.

`N=C(N)c1ccc(COc2ccc3c(c2)CC(=O)N(CC(=O)O)C3)cc1` had an IC50 in data set [3] of 5800 nM.

As for `N=C(N)c1ccc(C(=O)Nc2ccc3c(c2)CCN(CC(=O)O)C3)cc1`, the concentration for half-maximal inhibition (IC50) in the data set listed under Homo sapiens [1] was determined as 0.06 µg/mL; in the data set listed under Homo sapiens [2], 170 nM.

With `CCOC(=O)CC1CCc2cc(NC(=O)c3ccc(C(=N)N)cc3)ccc2O1` (stereo unspecified), in data set [8], the exposure (AUC) is 14800 ng·h/mL. The molecule also gave a peak concentration (Cmax) in data set [9] of 4850 ng/mL.

For `CCOC(=O)CC1CCc2cc(NC(=O)c3ccc(C(=N)N)cc3)ccc2C1=O` (stereo unspecified), the area under the curve (AUC) stood at 11200 ng·h/mL in data set [8] and 3990 ng·h/mL in data set [7]. Also, the maximum concentration (Cmax) in [9] turned out to be 3630 ng/mL; in data set [6] it was 1150 ng/mL.

For the molecule `N=C(N)c1ccc(C(=O)Nc2ccc3c(c2)CCN(CC(=O)O)C3=O)cc1`, the results for the half-inhibitory concentration (IC50) in the data set listed under Homo sapiens [1] and in the data set listed under Homo sapiens [2] were 90 nM and 0.032 µg/mL, respectively. The peak level in data set [6] (Cmax) was 126 ng/mL. The molecule also came in with an AUC in data set [7] of 400 ng·h/mL.

For `N=C(N)c1ccc(C(=O)Nc2ccc3c(c2)CCC(CC(=O)O)O3)cc1` (stereo unspecified), the IC50 was 0.027 µg/mL in the data set listed under Homo sapiens [1], 190 nM in the data set listed under Homo sapiens [2] and 2 nM in [3].

Molecule `N=C(N)c1ccc(COc2ccc3c(c2)CCCN(CC(=O)O)C3=O)cc1` yielded a half-maximal inhibitory concentration (IC50) in [3] of 600 nM.

As for `N=C(N)c1ccc(COc2ccc3c(c2)CCC(CC(=O)O)C3=O)cc1` (stereo unspecified), the concentration for half-maximal inhibition (IC50) in the data set filed under Homo sapiens [2] was 450 nM; in data set [3], 27 nM.

Take `N=C(N)c1ccc(COc2ccc3c(c2)CCC(CC(=O)O)C3)cc1` (stereo unspecified): the IC50 in the data set listed under Homo sapiens [2] was found to be 33000 nM; in [3], 260 nM.

In the case of `N=C(N)c1ccc(COc2ccc3c(c2)CCN(CC(=O)O)C3)cc1`, half-maximal inhibition in the data set filed under Homo sapiens [2] (IC50) required 330 nM.
